According to ChEMBL document CHEMBL1122463, “2,3-dihydro-3-(1-pyrryl)spiro[benzofuran-2,4'-piperidine]s and 2,3-dihydro-3-(1-pyrryl)spiro[benzofuran-2,3'-pyrrolidine]s: novel antihypertensive agents” (1983):
Where “and” joins values, the source holds several entries; their conditions need not be identical. Equal entries are not always repeated.

Columns and labels:
Canis familiaris [1] = experiment: Effect of compound at a dose of 10 mg/kg iv, on standard cardiovascular in anesthetized normotensive dogs after administration of carbachol; type: functional, Canis lupus familiaris, Heart
Procedure, shortened: (§1)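 Trachea intubated, artificially respired, bilateral vagotomy. Femoral artery cannulated for BP, femoral vein for drugs. BP and heart rate recorded continuously. Each iv challenge given twice predrug for matched responses and once after test drug. Doses: epinephrine and norepinephrine 0.5 to 1.0 μg/kg; isoproterenol and carbachol 0.25 μg/kg.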

Canis familiaris [2] = experiment: Effect of compound at a dose of 10 mg/kg iv, on standard cardiovascular in anesthetized normotensive dogs after administration of epinephrine.; type: functional, Canis lupus familiaris, Heart; procedure, shortened: as §1
Canis familiaris [3] = experiment: Effect of compound at a dose of 10 mg/kg iv, on standard cardiovascular in anesthetized normotensive dogs after administration of isoproterenol.; type: functional, Canis lupus familiaris, Heart; procedure, shortened: as §1
Canis familiaris [4] = experiment: Effect of compound at a dose of 10 mg/kg iv, on standard cardiovascular in anesthetized normotensive dogs before administration of isoproterenol.; type: functional, Canis lupus familiaris, Heart; procedure, shortened: as §1
Canis familiaris [5] = experiment: Effect of compound at a dose of 10 mg/kg iv, on standard cardiovascular in anesthetized normotensive dogs before administration of norepinephrine.; type: functional, Canis lupus familiaris, Heart; procedure, shortened: as §1
Canis familiaris [6] = experiment: Effect of compound at a dose of 10 mg/kg iv, on standard cardiovascular in anesthetized normotensive dogs before administration of tyramine.; type: functional, Canis lupus familiaris, Heart; procedure, shortened: as §1
Canis familiaris [7] = experiment: Hemodynamic effect in sinoaortic- deafferented hypertensive dog measured as mean arterial BP after 0 min of 5 mg/kg dose; type: functional, Canis lupus familiaris
Canis familiaris [8] = experiment: Hemodynamic effect in sinoaortic- deafferented hypertensive dog measured as mean arterial BP after 30 min of 5 mg/kg dose; type: functional, Canis lupus familiaris
Canis familiaris [9] = experiment: Hemodynamic effect in sinoaortic- deafferented hypertensive dog measured as mean arterial BP after 5 min of 5 mg/kg dose; type: functional, Canis lupus familiaris
Canis familiaris [10] = experiment: Hemodynamic effect in sinoaortic- deafferented hypertensive dog measured as mean arterial BP after 60 min of 5 mg/kg dose; type: functional, Canis lupus familiaris
Canis familiaris [11] = experiment: Mean arterial BP after administration at a dose of 10 mg/kg iv.; type: functional, Canis lupus familiaris
Canis familiaris [12] = experiment: Mean arterial BP before administration at a dose of 10 mg/kg iv.; type: functional, Canis lupus familiaris
Canis familiaris [13] = experiment: Hemodynamic effect in sinoaortic- deafferented hypertensive dog measured as heart rate after 0 min of 5 mg/kg dose; type: functional, Canis lupus familiaris
Canis familiaris [14] = experiment: Hemodynamic effect in sinoaortic- deafferented hypertensive dog measured as heart rate after 30 min of 5 mg/kg dose; type: functional, Canis lupus familiaris
Canis familiaris [15] = experiment: Hemodynamic effect in sinoaortic- deafferented hypertensive dog measured as heart rate after 5 min of 5 mg/kg dose; type: functional, Canis lupus familiaris
Canis familiaris [16] = experiment: Hemodynamic effect in sinoaortic- deafferented hypertensive dog measured as heart rate after 60 min of 5 mg/kg dose; type: functional, Canis lupus familiaris
Canis familiaris [17] = experiment: Mean Heart rate after. administration at a dose of 10 mg/kg iv.; type: functional, Canis lupus familiaris
Canis familiaris [18] = experiment: Mean Heart rate before administration at a dose of 10 mg/kg iv.; type: functional, Canis lupus familiaris
Canis familiaris [19] = experiment: Hemodynamic effect in sinoaortic- deafferented hypertensive dog measured as left ventricular pressure after 0 min of 5 mg/kg; type: functional, Canis lupus familiaris, Heart left ventricle
Canis familiaris [20] = experiment: Hemodynamic effect in sinoaortic- deafferented hypertensive dog measured as left ventricular pressure after 30 min of 5 mg/kg; type: functional, Canis lupus familiaris, Heart left ventricle
Canis familiaris [21] = experiment: Hemodynamic effect in sinoaortic- deafferented hypertensive dog measured as left ventricular pressure after 5 min of 5 mg/kg; type: functional, Canis lupus familiaris, Heart left ventricle
Canis familiaris [22] = experiment: Hemodynamic effect in sinoaortic- deafferented hypertensive dog measured as left ventricular pressure after 60 min of 5 mg/kg; type: functional, Canis lupus familiaris, Heart left ventricle
Canis familiaris [23] = experiment: Effect of compound at a dose of 10 mg/kg iv, on standard cardiovascular in anesthetized normotensive dogs after administration of norepinephrine.; type: functional, Canis lupus familiaris, Heart; procedure, shortened: as §1
Canis familiaris [24] = experiment: Effect of compound at a dose of 10 mg/kg iv, on standard cardiovascular in anesthetized normotensive dogs after administration of tyramine.; type: functional, Canis lupus familiaris, Heart; procedure, shortened: as §1
Canis familiaris [25] = experiment: Effect of compound at a dose of 10 mg/kg iv, on standard cardiovascular in anesthetized normotensive dogs before administration of carbachol; type: functional, Canis lupus familiaris, Heart; procedure, shortened: as §1
Canis familiaris [26] = experiment: Effect of compound at a dose of 10 mg/kg iv, on standard cardiovascular in anesthetized normotensive dogs before administration of epinephrine.; type: functional, Canis lupus familiaris, Heart; procedure, shortened: as §1
Rattus norvegicus [27] = experiment: hypotensive activity in renal hypertensive rats by using tail-cuff method measured as post drug BP (day/h) after administration of 10 mg/kg dose po;(day/h=2/2); type: functional, Blood
Procedure, shortened: (§2)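 Renal hypertension (modified Grollman) was made in male Sprague-Dawley rats under pentobarbital sodium 50 mg/kg ip. The right kidney was removed, and silk sutures around both poles of the left kidney constricted the parenchyma. After 3 weeks of stabilization, rats with systolic BP >150 mmHg were used. Compounds were given orally. Systolic BP was measured by tail-cuff predose and at the stated day/h after dosing.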

Rattus norvegicus [28] = experiment: (§3) Oral hypotensive activity in spontaneously hypertensive rats by using tail-cuff method measured as change in systolic BP at the dose of 10 mg/kg po.; type: functional, Blood
Procedure, shortened: (§4)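 SHR of the Okamoto-Aoki strain, dosed orally every day with compound suspended in distilled water with Tween 80. Systolic pressure was taken by tail-cuff plethysmography on day 1 (predose, 2 h), day 3 (predose, 2 h) and day 5 (predose, 2 and 4 h). Initial BP is the pretreatment systolic pressure, with 4–8 rats per dose in the dose-response screen.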

Rattus norvegicus [29] = experiment: hypotensive activity in renal hypertensive rats by using tail-cuff method measured as post drug BP (day/h) after administration of 10 mg/kg dose po;(day/h=3/2); type: functional, Blood; procedure, shortened: as §2
Rattus norvegicus [30] = experiment: (§5) Oral hypotensive activity in spontaneously hypertensive rats by using tail-cuff method measured as change in systolic BP at the dose of 25 mg/kg po.; type: functional, Blood; procedure, shortened: as §4
Rattus norvegicus [31] = experiment: (§6) Oral hypotensive activity in spontaneously hypertensive rats by using tail-cuff method measured as change in systolic BP at the dose of 50 mg/kg po.; type: functional, Blood
Procedure, shortened: (§7)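 Okamoto-Aoki strain spontaneously hypertensive rats. Compounds were suspended in distilled water with Tween 80 and given orally every day at 50, 30, 10 or 3 mg/kg. Systolic BP was measured by tail-cuff plethysmography on day 1 (predose and 2 h), day 3 (predose and 2 h) and day 5 (predose, 2 and 4 h). The screen used 4 rats; dose-response used 4–8 rats per dose.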

Rattus norvegicus [32] = experiment: (§8) Oral hypotensive activity in spontaneously hypertensive rats by using tail-cuff method measured as change in systolic BP at the dose of 5 mg/kg po.; type: functional, Blood; procedure, shortened: as §7
Rattus norvegicus [33] = experiment: hypotensive activity in renal hypertensive rats by using tail-cuff method measured as post drug BP (day/h) after administration of 10 mg/kg dose po;(day/h=3/0); type: functional, Blood; procedure, shortened: as §2
Rattus norvegicus [34] = experiment: Hypotensive activity in renal hypertensive rats by using tail-cuff method measured as initial BP at the dose of 10 mg/kg po.; type: functional, Blood
Procedure, shortened: (§9)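 Renal hypertension made in male Sprague-Dawley rats (Grollman modification). Under pentobarbital (50 mg/kg ip), the right kidney was removed and silk sutures tied around both poles of the left kidney to constrict it. After 3 weeks, rats with systolic BP >150 mmHg were used. Compound given po daily to 4 rats. Systolic BP by tail-cuff plethysmography at the listed day/hour after dosing.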

Rattus norvegicus [35] = experiment: Hypotensive activity in renal hypertensive rats by using tail-cuff method measured as post drug BP (day/h) after administration of 10 mg/kg dose po;(day/h=1/2); type: functional, Blood; procedure, shortened: as §9
Rattus norvegicus [36] = experiment: as §3; type: functional, Blood; remark: listed apart in the source
Procedure, shortened: (§10)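 Okamoto-Aoki spontaneously hypertensive rats. Compound suspended in distilled water with Tween 80, given po daily, screening dose 50 mg/kg, dose-response at 50, 30, 10 or 3 mg/kg unless stated. Systolic BP by tail-cuff plethysmography on day 1 predose and 2 h, day 3 predose and 2 h, and day 5 predose, 2 and 4 h. Reported as peak decrease on day 3 (or day 5) at 2 h ± SEM. n = 4 in screen, 4–8 per dose.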

Rattus norvegicus [37] = experiment: as §5; type: functional, Blood; procedure, shortened: as §10; remark: listed apart in the source
Rattus norvegicus [38] = experiment: as §6; type: functional, Blood; procedure, shortened: as §10; remark: listed apart in the source
Rattus norvegicus [39] = experiment: as §8; type: functional, Blood; procedure, shortened: as §10; remark: listed apart in the source

Q: What does the source list for `CN1CCC2(CC1)Oc1ccccc1C2n1cccc1` (centres undefined)?
A: BP (Canis familiaris [1]): -29.7 mmHg; BP (Canis familiaris [2]): 67 mmHg; BP (Canis familiaris [3]): -30 mmHg; BP (Canis familiaris [4]): -38 mmHg; BP (Canis familiaris [5]): 57 mmHg; BP (Canis familiaris [6]): 52.5 mmHg; BP (Canis familiaris [7]): 175 mmHg; BP (Canis familiaris [8]): 129 mmHg; BP (Canis familiaris [9]): 123 mmHg; BP (Canis familiaris [10]): 129 mmHg; BP (Canis familiaris [11]): 82.3 mmHg; BP (Canis familiaris [12]): 117 mmHg; Rate (Canis familiaris [13]): 194 beats min-1; Rate (Canis familiaris [14]): 174 beats min-1; Rate (Canis familiaris [15]): 154 beats min-1; Rate (Canis familiaris [16]): 160 beats min-1; Rate (Canis familiaris [17]): 113 beats min-1; Rate (Canis familiaris [18]): 147 beats min-1; dP/dt (Canis familiaris [19]): 24.2 1/Pmax s; dP/dt (Canis familiaris [20]): 26.2 1/Pmax s; dP/dt (Canis familiaris [21]): 26 1/Pmax s; dP/dt (Canis familiaris [22]): 23.4 1/Pmax s; BP (Canis familiaris [23]): 58 mmHg; BP (Canis familiaris [24]): 48 mmHg; BP (Canis familiaris [25]): -49.2 mmHg; BP (Canis familiaris [26]): 53.7 mmHg; BP (Rattus norvegicus [27]): 184 mmHg and 170 mmHg; BP (Rattus norvegicus [28]): 190 mmHg; BP (Rattus norvegicus [29]): 97 mmHg; BP (Rattus norvegicus [30]): 196 mmHg; BP (Rattus norvegicus [31]): 202 mmHg; BP (Rattus norvegicus [32]): 184 mmHg; BP (Rattus norvegicus [33]): 183 mmHg; BP (Rattus norvegicus [34]): 206 mmHg; BP (Rattus norvegicus [35]): 196 mmHg; Delta blood pressure (Rattus norvegicus [36]): 50 mmHg; Delta blood pressure (Rattus norvegicus [37]): 58 mmHg; Delta blood pressure (Rattus norvegicus [38]): 39 mmHg; Delta blood pressure (Rattus norvegicus [39]): 30 mmHg
